Values belong to the molecule of their own block, whether it stands above or below them. The source made the active and inactive calls. The calls are words filed in the database; no cut-off is given here.
Experiments:
[1] = target: T1, Prostaglandin E2 receptor EP2 subtype (Homo sapiens, UniProt P43116); assay: Agonist activity at recombinant human EP2 receptor expressed in HEK293 cells assessed as induction of cAMP accumulation after 30 mins; type: functional, cell-based
How it was run: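 HEK293 cells stably expressing h-EP2 grown in MEM with 10% FBS, seeded at 2 × 10^4 cells/well. Next day switched to serum-free MEM with 500 µM IBMX (final) for 30 min at 37 °C, then test compound in DMSO added for 30 min at 37 °C. Cells lysed, cAMP quantified by EIA or HTRF kit.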

[2] = target: T1, Prostaglandin E2 receptor EP2 subtype; assay: Displacement of [3H]prostaglandin E2 from human EP2 receptor expressed in HEK293 cell membranes after 60 mins by liquid scintillation counting
[3] = target: T2, Prostaglandin E2 receptor EP1 subtype (Homo sapiens, UniProt P34995); assay: Displacement of [3H]prostaglandin E2 from recombinant human full length EP1 receptor expressed in Chem-1 cell membranes after 60 mins by liquid scintillation counting
T2 sequence (P34995 whole entry): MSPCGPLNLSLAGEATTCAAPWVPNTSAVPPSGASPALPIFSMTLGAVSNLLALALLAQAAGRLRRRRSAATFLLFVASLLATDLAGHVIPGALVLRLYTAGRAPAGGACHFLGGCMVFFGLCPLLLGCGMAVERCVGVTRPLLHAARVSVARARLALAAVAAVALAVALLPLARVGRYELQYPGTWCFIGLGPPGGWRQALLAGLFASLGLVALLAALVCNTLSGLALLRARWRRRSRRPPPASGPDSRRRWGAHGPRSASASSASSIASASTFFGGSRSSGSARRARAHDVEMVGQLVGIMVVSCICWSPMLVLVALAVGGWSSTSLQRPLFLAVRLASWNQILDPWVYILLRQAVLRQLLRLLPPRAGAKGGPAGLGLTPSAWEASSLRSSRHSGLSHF

[4] = target: T3, Prostaglandin E2 receptor EP3 subtype (Homo sapiens, UniProt P43115); assay: Displacement of [3H]prostaglandin E2 from recombinant human full length EP3 receptor expressed in Chem-1 cell membranes after 60 mins by liquid scintillation counting
T3 sequence (P43115 whole entry): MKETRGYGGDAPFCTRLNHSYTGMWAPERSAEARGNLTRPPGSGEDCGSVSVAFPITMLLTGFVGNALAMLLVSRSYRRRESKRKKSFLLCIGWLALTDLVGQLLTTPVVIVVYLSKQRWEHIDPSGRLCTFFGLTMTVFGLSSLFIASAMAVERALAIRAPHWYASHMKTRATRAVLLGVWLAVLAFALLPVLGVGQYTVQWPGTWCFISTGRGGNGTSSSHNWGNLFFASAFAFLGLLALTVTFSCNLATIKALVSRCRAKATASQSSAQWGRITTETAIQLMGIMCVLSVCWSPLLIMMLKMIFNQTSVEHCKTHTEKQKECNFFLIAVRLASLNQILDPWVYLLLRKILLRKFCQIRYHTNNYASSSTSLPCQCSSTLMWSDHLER

Cynomolgus monkey [5] = assay: Reduction of intraocular pressure in ocular normotensive cynomolgus monkey administered topically to the eyes once daily at around 5 pm from day 1 to day 14 and measured at […] at day 8 and 15 post dose; type: functional, organism-based; details: Macaca fascicularis
[6] = Apparent permeability of the compound at 100 uM after 5 hrs by PAMPA; type: ADME
Cynomolgus monkey [7] = assay: Reduction of intraocular pressure in ocular normotensive cynomolgus monkey at 0.01% administered topically to the eyes once daily at around 5 pm from day 1 to day 14 and measured at 10 am at day 8 and 15 post dose; details: Macaca fascicularis
[8] = target: Prostaglandin E2 receptor EP4 subtype (Homo sapiens, UniProt P35408); assay: Displacement of [3H]prostaglandin E2 from recombinant human full length EP4 receptor expressed in Chem-1 cell membranes after 60 mins by liquid scintillation counting
Chain of Prostaglandin E2 receptor EP4 subtype (P35408 whole entry): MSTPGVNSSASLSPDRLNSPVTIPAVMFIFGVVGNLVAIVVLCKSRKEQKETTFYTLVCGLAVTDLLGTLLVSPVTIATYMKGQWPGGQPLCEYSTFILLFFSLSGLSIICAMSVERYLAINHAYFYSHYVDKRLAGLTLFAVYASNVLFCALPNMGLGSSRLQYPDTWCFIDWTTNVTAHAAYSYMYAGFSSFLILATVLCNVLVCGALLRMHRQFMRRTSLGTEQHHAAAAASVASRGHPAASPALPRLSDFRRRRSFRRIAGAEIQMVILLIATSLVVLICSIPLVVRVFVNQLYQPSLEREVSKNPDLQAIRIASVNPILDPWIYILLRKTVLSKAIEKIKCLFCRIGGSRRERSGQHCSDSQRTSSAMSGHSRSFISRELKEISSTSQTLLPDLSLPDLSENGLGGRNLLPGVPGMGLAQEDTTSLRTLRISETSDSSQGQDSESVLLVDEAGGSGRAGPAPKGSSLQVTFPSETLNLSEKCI

Cytochrome P450 3A4 [9] = target: T4, Cytochrome P450 3A4 (Homo sapiens, UniProt P08684); assay: Inhibition of recombinant human CYP3A4 using 7-benzyloxyquinoline fluorescent substrate in presence of NADPH-generating system after 15 mins; type: ADME
T4 sequence (P08684 whole entry, canonical isoform): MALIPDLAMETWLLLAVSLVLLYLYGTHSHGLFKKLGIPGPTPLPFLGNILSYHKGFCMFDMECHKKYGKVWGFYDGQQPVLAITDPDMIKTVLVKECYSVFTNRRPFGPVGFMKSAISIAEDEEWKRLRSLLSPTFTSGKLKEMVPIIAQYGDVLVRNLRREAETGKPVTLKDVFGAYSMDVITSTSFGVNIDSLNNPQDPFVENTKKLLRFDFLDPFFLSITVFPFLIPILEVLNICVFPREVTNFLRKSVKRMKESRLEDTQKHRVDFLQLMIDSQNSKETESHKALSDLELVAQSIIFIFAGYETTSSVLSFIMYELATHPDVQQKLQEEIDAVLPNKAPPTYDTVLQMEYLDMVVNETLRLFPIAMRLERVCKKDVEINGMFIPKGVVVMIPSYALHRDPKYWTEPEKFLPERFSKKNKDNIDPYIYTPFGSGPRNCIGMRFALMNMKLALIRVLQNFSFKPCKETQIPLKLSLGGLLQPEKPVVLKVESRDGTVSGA
How it was run: (§1)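 Each recombinant human CYP isoform (3A4, 2D6, 2C9, 2C19, 1A2) tested for inhibition by compound.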

Cytochrome P450 2C19 = Cytochrome P450 2C19 (Homo sapiens, UniProt P33261); assay: Inhibition of recombinant human CYP2C19 using 3-cyano-7-ethoxycoumarin fluorescent substrate in presence of NADPH-generating system after 15 mins; type: ADME; how it was run: as §1
Chain of Cytochrome P450 2C19 (P33261 whole entry): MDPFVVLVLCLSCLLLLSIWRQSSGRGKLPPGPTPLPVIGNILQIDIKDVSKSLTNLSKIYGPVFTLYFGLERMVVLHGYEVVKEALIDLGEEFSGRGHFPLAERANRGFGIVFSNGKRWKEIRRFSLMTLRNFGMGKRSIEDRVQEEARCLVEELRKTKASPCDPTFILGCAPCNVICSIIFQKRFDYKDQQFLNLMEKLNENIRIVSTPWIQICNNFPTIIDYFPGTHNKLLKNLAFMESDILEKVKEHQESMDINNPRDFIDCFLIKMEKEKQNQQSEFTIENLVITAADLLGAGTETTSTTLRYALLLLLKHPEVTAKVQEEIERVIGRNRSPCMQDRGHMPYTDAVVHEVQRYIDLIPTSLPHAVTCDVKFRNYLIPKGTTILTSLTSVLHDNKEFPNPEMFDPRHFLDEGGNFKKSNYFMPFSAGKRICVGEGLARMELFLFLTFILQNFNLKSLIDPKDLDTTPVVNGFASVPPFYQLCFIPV

Cytochrome P450 2C9 = Cytochrome P450 2C9 (Homo sapiens, UniProt P11712); assay: Inhibition of recombinant human CYP2C9 using 7-methoxy-4-(trifluoromethyl)coumarin fluorescent substrate in presence of NADPH-generating system after 15 mins; type: ADME; how it was run: as §1
Chain of Cytochrome P450 2C9 (P11712 whole entry): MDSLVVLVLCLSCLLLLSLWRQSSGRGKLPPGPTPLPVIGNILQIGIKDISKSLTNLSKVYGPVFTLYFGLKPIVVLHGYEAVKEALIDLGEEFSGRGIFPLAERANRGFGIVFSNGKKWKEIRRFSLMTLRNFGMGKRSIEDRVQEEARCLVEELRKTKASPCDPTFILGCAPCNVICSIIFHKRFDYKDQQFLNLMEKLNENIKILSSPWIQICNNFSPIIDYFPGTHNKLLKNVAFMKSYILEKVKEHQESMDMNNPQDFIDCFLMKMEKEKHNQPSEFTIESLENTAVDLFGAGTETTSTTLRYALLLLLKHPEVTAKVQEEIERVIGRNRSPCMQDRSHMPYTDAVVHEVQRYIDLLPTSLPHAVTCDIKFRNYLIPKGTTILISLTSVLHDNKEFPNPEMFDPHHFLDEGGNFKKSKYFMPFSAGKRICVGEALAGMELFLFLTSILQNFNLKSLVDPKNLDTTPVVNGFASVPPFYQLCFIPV

Cytochrome P450 1A2 [10] = target: T5, Cytochrome P450 1A2 (Homo sapiens, UniProt P05177); assay: Induction of CYP1A2 in human Fa2N-4 cells up to 100 uM using phenacetin as substrate incubated for 24 hrs followed by compound replacement for every 24 hrs during 72 hrs incubation period followed by substrate addition for 4 hrs by LC-MS analysis; type: ADME, cell-based
T5 sequence (P05177 whole entry): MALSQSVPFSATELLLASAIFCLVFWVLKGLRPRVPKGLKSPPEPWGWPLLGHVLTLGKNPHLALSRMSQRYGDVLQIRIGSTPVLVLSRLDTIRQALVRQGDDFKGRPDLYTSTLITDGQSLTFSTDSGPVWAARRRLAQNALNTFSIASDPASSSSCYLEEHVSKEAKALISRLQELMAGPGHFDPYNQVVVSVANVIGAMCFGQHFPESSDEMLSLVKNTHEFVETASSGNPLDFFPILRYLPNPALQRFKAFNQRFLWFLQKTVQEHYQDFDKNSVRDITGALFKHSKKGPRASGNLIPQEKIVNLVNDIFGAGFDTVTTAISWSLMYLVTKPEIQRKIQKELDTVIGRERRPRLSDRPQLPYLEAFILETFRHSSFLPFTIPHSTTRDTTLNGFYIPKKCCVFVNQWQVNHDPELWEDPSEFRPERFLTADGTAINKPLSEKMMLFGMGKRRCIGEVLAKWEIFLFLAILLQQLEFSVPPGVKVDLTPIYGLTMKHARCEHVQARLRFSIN
How it was run: (§2)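 Human Fa2N-4 cells exposed to compound to assess CYP3A4 and CYP1A2 induction. Five concentrations, single experiment in triplicate.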

Cytochrome P450 2D6 = Cytochrome P450 2D6 (Homo sapiens, UniProt P10635); assay: Inhibition of recombinant human CYP2D6 using 3-(2-(N,N-diethyl-N-methylammonium)ethyl)-7-methoxy-4-methylcoumariniodide fluorescent substrate in presence of NADPH-generating system after 15 mins; type: ADME; how it was run: as §1
Chain of Cytochrome P450 2D6 (P10635 whole entry): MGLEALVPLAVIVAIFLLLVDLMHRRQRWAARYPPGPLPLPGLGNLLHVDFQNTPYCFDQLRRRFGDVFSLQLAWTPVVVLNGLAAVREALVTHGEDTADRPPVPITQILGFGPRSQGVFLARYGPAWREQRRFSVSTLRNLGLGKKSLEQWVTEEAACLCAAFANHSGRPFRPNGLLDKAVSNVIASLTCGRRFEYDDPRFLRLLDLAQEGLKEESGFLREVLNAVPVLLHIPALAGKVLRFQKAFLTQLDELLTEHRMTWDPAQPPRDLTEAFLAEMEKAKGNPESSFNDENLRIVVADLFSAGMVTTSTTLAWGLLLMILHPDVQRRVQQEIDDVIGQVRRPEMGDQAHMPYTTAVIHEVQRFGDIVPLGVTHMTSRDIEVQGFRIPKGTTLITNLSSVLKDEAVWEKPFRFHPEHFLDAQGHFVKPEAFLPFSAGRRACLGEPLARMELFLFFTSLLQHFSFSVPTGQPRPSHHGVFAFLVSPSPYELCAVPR

[11] = target: T1, Prostaglandin E2 receptor EP2 subtype; assay: Potency index, ratio of CP-533,536 EC50 to compound EC50 for recombinant human EP2 receptor expressed in HEK293 cells by cAMP accumulation assay; type: functional, cell-based
[12] = Apparent permeability from apical side at pH 7.4 to basolateral side at pH 7.4 in human Caco2 cells a 10 uM after 30 to 120 mins by HPLC-MS analysis; type: ADME, cell-based; details: Caco-2, pH 7.4
Cytochrome P450 3A4 [13] = target: T4, Cytochrome P450 3A4; assay: Induction of CYP3A4 in human Fa2N-4 cells up to 100 uM using testosterone as substrate incubated for 24 hrs followed by compound replacement for every 24 hrs during 72 hrs incubation period followed by substrate addition for 4 hrs by LC-MS analysis; type: ADME, cell-based; how it was run: as §2
[14] = Apparent permeability from apical side at pH 6.5 to basolateral side at pH 7.4 in human Caco2 cells a 10 uM after 30 to 120 mins by HPLC-MS analysis; type: ADME, cell-based; details: Caco-2, pH 6.5
Cytochrome P450 1A2 [15] = target: T5, Cytochrome P450 1A2; assay: Inhibition of recombinant human CYP1A2 using 3-cyano-7-ethoxycoumarin fluorescent substrate in presence of NADPH-generating system after 15 mins; type: ADME; how it was run: as §1
Cynomolgus monkey [16] = assay: Reduction of intraocular pressure in ocular normotensive cynomolgus monkey at 0.3 to 1% administered topically to the eyes once daily at around 5 pm from day 1 to day 14 and measured at 10 am at day 8 and 15 post dose; details: Macaca fascicularis
[17] = Drug metabolism in human liver microsomes assessed as metabolic rate at 10 uM after 30 mins by HPLC-MS analysis; type: ADME, Microsome; details: 0.5 h

T1 sequence (P43116 whole entry): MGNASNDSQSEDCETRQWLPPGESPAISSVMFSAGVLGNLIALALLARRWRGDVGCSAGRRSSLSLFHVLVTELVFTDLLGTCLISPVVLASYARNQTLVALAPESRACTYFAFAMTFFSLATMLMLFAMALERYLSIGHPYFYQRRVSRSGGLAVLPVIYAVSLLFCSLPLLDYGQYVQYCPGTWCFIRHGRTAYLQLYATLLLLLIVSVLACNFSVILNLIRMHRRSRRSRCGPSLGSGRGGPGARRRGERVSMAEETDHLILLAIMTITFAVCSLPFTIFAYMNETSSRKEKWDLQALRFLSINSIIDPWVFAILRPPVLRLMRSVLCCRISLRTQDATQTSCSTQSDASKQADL

Structure (SMILES): CC(C)(C)c1ccc(CN(Cc2ccc3ccn(CC(=O)O)c3c2)S(=O)(=O)c2cccnc2)cc1
- EC50 [1]: > 1000 nM

Structure (SMILES): CC(C)(C)c1ccc(CN(Cc2ccnc(NCC(=O)O)c2)S(=O)(=O)c2cccnc2)cc1
- EC50 [1]: > 1000 nM

Structure (SMILES): CC(C)(C)c1ccc(CN(Cc2cccc(NCC(=O)O)n2)S(=O)(=O)c2ccccc2F)cc1
- EC50 [1]: 45 nM

Structure (SMILES): CC(C)(C)c1ccc(CN(Cc2cccc(NCCC(=O)O)n2)S(=O)(=O)c2cccnc2)cc1
- EC50 [1]: 83 nM

Structure (SMILES): CC(C)(C)c1ccc(CN(Cc2cccc3oc(C(=O)O)cc23)S(=O)(=O)c2cccnc2)cc1
- Ki [2]: 15 nM

Structure (SMILES): CC(C)(C)c1ccc(CN(Cc2cccc(NCC(=O)O)n2)S(C)(=O)=O)cc1
- EC50 [1]: 91 nM

Structure (SMILES): CC(C)(C)C1CCC(CN(Cc2cccc(NCC(=O)O)n2)S(=O)(=O)c2cccnc2)CC1 (stereo unspecified)
- EC50 [1]: 649 nM

Structure (SMILES): CCCCC[C@H](O)/C=C/[C@H]1[C@H](O)CC(=O)[C@@H]1C/C=C\CCCC(=O)O [DINOPROSTONE]
- IC50 [3]: < 30 nM

Structure (SMILES): CC(C)(C)c1cccc(CN(Cc2cccc(NCC(=O)O)n2)S(=O)(=O)c2cccnc2)c1
- EC50 [1]: 109 nM

Structure (SMILES): CC(C)(C)c1ccc(CN(Cc2ccc3cc(C(=O)O)oc3c2)S(=O)(=O)c2cccnc2)cc1
- Ki [2]: 433 nM

Structure (SMILES): CC(C)OC(=O)CNc1cccc(CN(Cc2ccc(-n3cccn3)cc2)S(=O)(=O)c2cccnc2)n1 [OMIDENEPAG ISOPROPYL]
- IC50 [4]: > 10000 nM
- IC50 [2]: 4180 nM
- Activity (Cynomolgus monkey [5]): Dose-dependent effect
- Papp at 5 h, 100 µM [6]: 28 ×10⁻⁶ cm/s
- Activity (Cynomolgus monkey [7]): Active
- IC50 [3]: > 10000 nM
- IC50 [8]: > 10000 nM

Structure (SMILES): CC(C)(C)c1ccc(CN(Cc2csc(NCC(=O)O)n2)S(=O)(=O)c2cccnc2)cc1
- EC50 [1]: 360 nM

Structure (SMILES): COc1ccc(S(=O)(=O)N(Cc2ccc(C(C)(C)C)cc2)Cc2cccc(NCC(=O)O)n2)cc1
- EC50 [1]: 19 nM

Structure (SMILES): O=C(O)CNc1cccc(CN(CCCCCc2ccccc2)S(=O)(=O)c2cccnc2)n1
- EC50 [1]: 118 nM

Structure (SMILES): CC(C)(C)c1ccc(CN(Cc2cc(NCC(=O)O)ccn2)S(=O)(=O)c2cccnc2)cc1
- EC50 [1]: > 1000 nM

Structure (SMILES): CC(C)(C)c1ccc(CN(Cc2cccc(NCC(=O)O)n2)S(=O)(=O)c2ccccc2Cl)cc1
- EC50 [1]: > 1000 nM

Structure (SMILES): CN(CC(=O)O)c1cccc(CN(Cc2ccc(C(C)(C)C)cc2)S(=O)(=O)c2cccnc2)n1
- EC50 [1]: 283 nM

The next lines start with results.

- EC50 [1]: 43 nM
Structure (SMILES): O=C(O)CNc1cccc(CN(Cc2ccc(-n3cncn3)cc2)S(=O)(=O)c2cccnc2)n1

- EC50 [1]: 1.6 nM
Structure (SMILES): O=C(O)CNc1cccc(CN(Cc2ccc(-c3ccccn3)cc2)S(=O)(=O)c2cccnc2)n1

- EC50 [1]: 35 nM
Structure (SMILES): O=C(O)CNc1cccc(CN(Cc2ccc(-c3ccc(F)cc3)cc2)S(=O)(=O)c2cccnc2)n1

- EC50 [1]: 29 nM
Structure (SMILES): O=C(O)CNc1cccc(CN(Cc2ccc(C3CCCCC3)cc2)S(=O)(=O)c2cccnc2)n1

- EC50 [1]: 13 nM
Structure (SMILES): CCC1(c2ccc(CN(Cc3cccc(NCC(=O)O)n3)S(=O)(=O)c3cccnc3)cc2)CCC1

- EC50 [1]: 18 nM
Structure (SMILES): CC(C)C1(c2ccc(CN(Cc3cccc(NCC(=O)O)n3)S(=O)(=O)c3cccnc3)cc2)CC1

- EC50 [1]: 75 nM
Structure (SMILES): O=C(O)CNc1cccc(CN(Cc2ccc(-c3ccc(Cl)cc3)cc2)S(=O)(=O)c2cccnc2)n1

- EC50 [1]: 307 nM
Structure (SMILES): O=C(O)CNc1cccc(CN(Cc2ccc(-c3ccnnc3)cc2)S(=O)(=O)c2cccnc2)n1

- EC50 [1]: 620 nM
Structure (SMILES): CC(C)(C)c1ccc(CN(Cc2cccc(NCC(=O)O)n2)S(=O)(=O)c2cccc(Cl)c2)cc1

- IC50 (Cytochrome P450 3A4 [9]): > 20000 nM
- IC50 (Cytochrome P450 2C19): > 20000 nM
- IC50 (Cytochrome P450 2C9): > 20000 nM
- IC50 [4]: > 10000 nM
- Activity (Cytochrome P450 1A2 [10]): Not Active
- IC50 (Cytochrome P450 2D6): > 20000 nM
- IC50 [2]: 10 nM
- Ratio EC50 [11]: > 10
- EC50 [1]: 1.1 nM
- Papp A→B at 10 µM [12]: 0.28 ×10⁻⁶ cm/s
- Activity (Cytochrome P450 3A4 [13]): Not Active
- Papp A→B at 10 µM [14]: 0.59 ×10⁻⁶ cm/s
- IC50 (Cytochrome P450 1A2 [15]): > 20000 nM
- Papp at 5 h, 100 µM [6]: 0.9 ×10⁻⁶ cm/s
- IC50 [3]: > 10000 nM
- IC50 [8]: 5480 nM
- Drug metabolism [17]: 57 pmol/min/mg
Structure (SMILES): O=C(O)CNc1cccc(CN(Cc2ccc(-n3cccn3)cc2)S(=O)(=O)c2cccnc2)n1 [OMIDENEPAG]
- Activity (Cynomolgus monkey [16]): Active

- EC50 [1]: 119 nM
Structure (SMILES): O=C(O)CNc1cccc(CN(Cc2ccc(C(F)(F)F)cc2)S(=O)(=O)c2cccnc2)n1
